In ChEMBL document CHEMBL5303300, “EUbOPEN Chemogenomics Library - Multiplex” (2023):
Values joined by “and” are separate entries in the source; they are usually repeats but may differ in a detail not shown here. Identical values can stand only once.

System: Fibroblast
Assay: Multiplex assay against human fibroblast
Format: toxicity, cell-based
Details: number of replicates 2
Summary of the method: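 Cells stained live at seeding with Hoechst33342, BioTracker Green Microtubule Cytoskeleton Dye, MitoTracker Red and Annexin V Alexa Fluor 680 were imaged on a CQ1 microscope at 37°C and 5% CO2 after compound addition. Their classification by CellPathfinder machine-learning gating ran from Hoechst high-intensity objects versus normal cells, to healthy, pyknosed or fragmented nuclei among normal cells, to mitotic or apoptotic among pyknosed cells. Tubulin, mitochondrial-mass and membrane-permeability phenotypes are per cents of healthy-nucleus cells.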

[1] = 12 h, 1 µM, compound concentration 1 uM
[2] = 12 h, 10 µM, compound concentration 10 uM
[3] = 24 h, 1 µM, compound concentration 1 uM
[4] = 24 h, 10 µM, compound concentration 10 uM
[5] = 48 h, 1 µM, compound concentration 1 uM
[6] = 48 h, 10 µM, compound concentration 10 uM

CN(C)CCCNc1ccnc(Nc2cccc(Cl)c2)n1
Population Apoptotic (%) [1]: 13% and 30% | Population Fragmented Nuclei (%) [1]: 9% and 15% | Population Healthy Nuclei (%) [1]: 76% and 67% | Population Hoechst High Intensity Objects (%) [1]: 0% | Population Membrane Permeable-Phenotype (%) [1]: 4% | Population Mitochondria Different-Phenotype (%) [1]: 1% | Population Mitotic Cells (%) [1]: 86% and 70% | Population Normal (%) [1]: 99% and 100% | Population Pyknosed Nuclei (%) [1]: 14% and 16% | Population Tubulin-Different-Phenotype (%) [1]: 14% and 10% | Total Cell Count [1]: 249 and 301 | Population Apoptotic (%) [2]: 36% and 44% | Population Fragmented Nuclei (%) [2]: 23% and 18% | Population Healthy Nuclei (%) [2]: 65% and 70% | Population Hoechst High Intensity Objects (%) [2]: 0% | Population Membrane Permeable-Phenotype (%) [2]: 6% and 3% | Population Mitochondria Different-Phenotype (%) [2]: 2% and 1% | Population Mitotic Cells (%) [2]: 63% and 55% | Population Normal (%) [2]: 99% | Population Pyknosed Nuclei (%) [2]: 10% and 11% | Population Tubulin-Different-Phenotype (%) [2]: 32% and 19% | Total Cell Count [2]: 277 and 316 | Population Apoptotic (%) [3]: 35% and 40% | Population Fragmented Nuclei (%) [3]: 13% and 19% | Population Healthy Nuclei (%) [3]: 73% and 66% | Population Hoechst High Intensity Objects (%) [3]: 0% | Population Membrane Permeable-Phenotype (%) [3]: 4% | Population Mitochondria Different-Phenotype (%) [3]: 0% and 2% | Population Mitotic Cells (%) [3]: 64% and 59% | Population Normal (%) [3]: 100% and 99% | Population Pyknosed Nuclei (%) [3]: 13% and 14% | Population Tubulin-Different-Phenotype (%) [3]: 14% and 13% | Total Cell Count [3]: 284 and 321 | Population Apoptotic (%) [4]: 30% and 31% | Population Fragmented Nuclei (%) [4]: 18% and 13% | Population Healthy Nuclei (%) [4]: 61% and 66% | Population Hoechst High Intensity Objects (%) [4]: 1% and 2% | Population Membrane Permeable-Phenotype (%) [4]: 4% and 3% | Population Mitochondria Different-Phenotype (%) [4]: 3% and 0% | Population Mitotic Cells (%) [4]: 69% and 68% | Population Normal (%) [4]: 98% and 97% | Population Pyknosed Nuclei (%) [4]: 20% and 19% | Population Tubulin-Different-Phenotype (%) [4]: 32% and 17% | Total Cell Count [4]: 319 and 392 | Population Apoptotic (%) [5]: 56% and 66% | Population Fragmented Nuclei (%) [5]: 18% and 25% | Population Healthy Nuclei (%) [5]: 70% and 65% | Population Hoechst High Intensity Objects (%) [5]: 0% | Population Membrane Permeable-Phenotype (%) [5]: 3% and 1% | Population Mitochondria Different-Phenotype (%) [5]: 0% | Population Mitotic Cells (%) [5]: 43% and 33% | Population Normal (%) [5]: 99% | Population Pyknosed Nuclei (%) [5]: 10% and 9% | Population Tubulin-Different-Phenotype (%) [5]: 12% and 5% | Total Cell Count [5]: 314 and 360 | Population Apoptotic (%) [6]: 22% and 29% | Population Fragmented Nuclei (%) [6]: 17% and 16% | Population Healthy Nuclei (%) [6]: 66% and 70% | Population Hoechst High Intensity Objects (%) [6]: 6% | Population Membrane Permeable-Phenotype (%) [6]: 3% and 2% | Population Mitochondria Different-Phenotype (%) [6]: 2% and 0% | Population Mitotic Cells (%) [6]: 77% and 70% | Population Normal (%) [6]: 93% | Population Pyknosed Nuclei (%) [6]: 16% and 13% | Population Tubulin-Different-Phenotype (%) [6]: 33% and 16% | Total Cell Count [6]: 391 and 463

O=C1NC(=O)C(c2ccccc2[N+](=O)[O-])=C1Nc1ccc(O)c(Cl)c1
Population Fragmented Nuclei (%) [1]: 10% and 18% | Population Healthy Nuclei (%) [1]: 77% and 65% | Population Hoechst High Intensity Objects (%) [1]: 0% | Population Membrane Permeable-Phenotype (%) [1]: 3% and 7% | Population Mitochondria Different-Phenotype (%) [1]: 1% and 0% | Population Mitotic Cells (%) [1]: 87% and 53% | Population Normal (%) [1]: 100% and 99% | Population Pyknosed Nuclei (%) [1]: 11% and 16% | Population Tubulin-Different-Phenotype (%) [1]: 4% and 9% | Population Apoptotic (%) [2]: 46% and 47% | Population Fragmented Nuclei (%) [2]: 8% and 12% | Population Healthy Nuclei (%) [2]: 82% and 80% | Population Hoechst High Intensity Objects (%) [2]: 0% | Population Membrane Permeable-Phenotype (%) [2]: 1% and 2% | Population Mitochondria Different-Phenotype (%) [2]: 0% and 1% | Population Mitotic Cells (%) [2]: 53% and 52% | Population Normal (%) [2]: 100% | Population Pyknosed Nuclei (%) [2]: 9% and 7% | Population Tubulin-Different-Phenotype (%) [2]: 6% and 5% | Population Apoptotic (%) [3]: 45% and 57% | Population Fragmented Nuclei (%) [3]: 10% and 17% | Population Healthy Nuclei (%) [3]: 84% and 74% | Population Hoechst High Intensity Objects (%) [3]: 0% | Population Membrane Permeable-Phenotype (%) [3]: 2% and 4% | Population Mitochondria Different-Phenotype (%) [3]: 0% and 1% | Population Mitotic Cells (%) [3]: 54% and 42% | Population Normal (%) [3]: 100% | Population Pyknosed Nuclei (%) [3]: 5% and 8% | Population Tubulin-Different-Phenotype (%) [3]: 5% and 7% | Population Apoptotic (%) [4]: 40% and 37% | Population Fragmented Nuclei (%) [4]: 12% and 11% | Population Healthy Nuclei (%) [4]: 81% and 84% | Population Hoechst High Intensity Objects (%) [4]: 0% | Population Membrane Permeable-Phenotype (%) [4]: 2% and 3% | Population Mitochondria Different-Phenotype (%) [4]: 0% and 1% | Population Mitotic Cells (%) [4]: 60% and 62% | Population Normal (%) [4]: 100% | Population Pyknosed Nuclei (%) [4]: 6% and 3% | Population Tubulin-Different-Phenotype (%) [4]: 7% and 2% | Population Apoptotic (%) [5]: 35% and 46% | Population Fragmented Nuclei (%) [5]: 12% and 19% | Population Healthy Nuclei (%) [5]: 81% and 73% | Population Hoechst High Intensity Objects (%) [5]: 0% | Population Membrane Permeable-Phenotype (%) [5]: 1% and 2% | Population Mitochondria Different-Phenotype (%) [5]: 0% | Population Mitotic Cells (%) [5]: 64% and 53% | Population Normal (%) [5]: 100% | Population Pyknosed Nuclei (%) [5]: 6% | Population Tubulin-Different-Phenotype (%) [5]: 3% and 2% | Population Apoptotic (%) [6]: 33% and 75% | Population Fragmented Nuclei (%) [6]: 6% and 11% | Population Healthy Nuclei (%) [6]: 91% and 84% | Population Hoechst High Intensity Objects (%) [6]: 0% | Population Membrane Permeable-Phenotype (%) [6]: 3% and 0% | Population Mitochondria Different-Phenotype (%) [6]: 0% | Population Mitotic Cells (%) [6]: 66% and 25% | Population Normal (%) [6]: 100% | Population Pyknosed Nuclei (%) [6]: 1% and 3% | Population Tubulin-Different-Phenotype (%) [6]: 7% and 1%

COc1ccccc1-c1cc(Nc2cccc(CS(N)(=O)=O)c2)ncn1
Population Apoptotic (%) [1]: 36% and 33% | Population Fragmented Nuclei (%) [1]: 4% and 7% | Population Healthy Nuclei (%) [1]: 78% and 68% | Population Hoechst High Intensity Objects (%) [1]: 0% | Population Membrane Permeable-Phenotype (%) [1]: 8% and 2% | Population Mitochondria Different-Phenotype (%) [1]: 1% and 0% | Population Mitotic Cells (%) [1]: 63% and 66% | Population Normal (%) [1]: 100% and 99% | Population Pyknosed Nuclei (%) [1]: 16% and 24% | Population Tubulin-Different-Phenotype (%) [1]: 13% and 7% | Total Cell Count [1]: 202 and 230 | Population Apoptotic (%) [2]: 46% and 42% | Population Fragmented Nuclei (%) [2]: 4% and 7% | Population Healthy Nuclei (%) [2]: 77% and 71% | Population Hoechst High Intensity Objects (%) [2]: 0% | Population Membrane Permeable-Phenotype (%) [2]: 7% and 5% | Population Mitochondria Different-Phenotype (%) [2]: 0% and 1% | Population Mitotic Cells (%) [2]: 53% and 57% | Population Normal (%) [2]: 100% and 99% | Population Pyknosed Nuclei (%) [2]: 17% and 21% | Population Tubulin-Different-Phenotype (%) [2]: 17% and 19% | Total Cell Count [2]: 181 and 214 | Population Apoptotic (%) [3]: 41% and 49% | Population Fragmented Nuclei (%) [3]: 6% and 10% | Population Healthy Nuclei (%) [3]: 75% and 64% | Population Hoechst High Intensity Objects (%) [3]: 0% | Population Membrane Permeable-Phenotype (%) [3]: 5% and 7% | Population Mitochondria Different-Phenotype (%) [3]: 2% and 0% | Population Mitotic Cells (%) [3]: 58% and 50% | Population Normal (%) [3]: 100% and 99% | Population Pyknosed Nuclei (%) [3]: 18% and 25% | Population Tubulin-Different-Phenotype (%) [3]: 15% and 12% | Total Cell Count [3]: 194 and 245 | Population Apoptotic (%) [4]: 61% and 55% | Population Fragmented Nuclei (%) [4]: 10% and 9% | Population Healthy Nuclei (%) [4]: 76% and 68% | Population Hoechst High Intensity Objects (%) [4]: 0% | Population Membrane Permeable-Phenotype (%) [4]: 1% | Population Mitochondria Different-Phenotype (%) [4]: 3% and 4% | Population Mitotic Cells (%) [4]: 38% and 44% | Population Normal (%) [4]: 100% | Population Pyknosed Nuclei (%) [4]: 12% and 21% | Population Tubulin-Different-Phenotype (%) [4]: 18% and 15% | Total Cell Count [4]: 202 and 214 | Population Apoptotic (%) [5]: 66% and 56% | Population Fragmented Nuclei (%) [5]: 5% and 14% | Population Healthy Nuclei (%) [5]: 78% and 67% | Population Hoechst High Intensity Objects (%) [5]: 0% | Population Membrane Permeable-Phenotype (%) [5]: 4% and 6% | Population Mitochondria Different-Phenotype (%) [5]: 0% | Population Mitotic Cells (%) [5]: 33% and 43% | Population Normal (%) [5]: 99% | Population Pyknosed Nuclei (%) [5]: 15% and 18% | Population Tubulin-Different-Phenotype (%) [5]: 8% and 5% | Total Cell Count [5]: 192 and 250 | Population Apoptotic (%) [6]: 78% and 80% | Population Fragmented Nuclei (%) [6]: 9% | Population Healthy Nuclei (%) [6]: 83% and 74% | Population Hoechst High Intensity Objects (%) [6]: 0% | Population Membrane Permeable-Phenotype (%) [6]: 3% and 9% | Population Mitochondria Different-Phenotype (%) [6]: 1% | Population Mitotic Cells (%) [6]: 21% and 20% | Population Normal (%) [6]: 100% | Population Pyknosed Nuclei (%) [6]: 6% and 16% | Population Tubulin-Different-Phenotype (%) [6]: 16% and 26% | Total Cell Count [6]: 203 and 209
